Measurements taken from ChEMBL document CHEMBL1759918, “2-Substituted 5,6-dimethyl-3-phenylsulfonyl-pyrazolo[1,5-a]pyrimidines: new series of highly potent and specific serotonin 5-HT6 receptor antagonists” (Eur J Med Chem, 2011).
Each block holds one compound with its values, some of them ahead of it. The source made the active and inactive calls. The rule behind the calls is not given here.

Tests used:
[1] = molecular target: T1, 5-hydroxytryptamine receptor 6 (Homo sapiens, UniProt P50406); assay: Antagonist activity at human recombinant 5HT6 receptor expressed in HEK293 cells assessed as inhibition of serotonin-induced cAMP production after 2 hrs; format: functional, cell-based
T1 sequence (P50406 whole entry): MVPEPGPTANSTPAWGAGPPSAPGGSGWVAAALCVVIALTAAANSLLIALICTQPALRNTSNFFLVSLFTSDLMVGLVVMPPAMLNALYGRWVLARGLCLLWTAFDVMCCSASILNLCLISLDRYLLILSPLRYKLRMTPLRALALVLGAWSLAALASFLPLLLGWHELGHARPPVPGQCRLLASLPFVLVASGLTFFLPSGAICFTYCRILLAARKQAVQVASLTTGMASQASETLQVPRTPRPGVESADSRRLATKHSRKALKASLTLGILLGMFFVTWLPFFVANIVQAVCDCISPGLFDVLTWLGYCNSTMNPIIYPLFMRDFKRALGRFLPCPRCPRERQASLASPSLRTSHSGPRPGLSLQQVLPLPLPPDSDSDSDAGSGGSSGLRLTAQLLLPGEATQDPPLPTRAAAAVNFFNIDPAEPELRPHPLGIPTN
How it was run: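 Tetracycline-induced (1 ug/mL, day before) T-Rex HEK cells expressing 5-HT6R, EDTA-harvested, in HBSS/5 mM HEPES pH 7.4/0.05% BSA with IBMX; ~4000 cells/well. Compound premixed with serotonin (final 10 nM, 0.32% DMSO), 2 h; cAMP by LANCE kit. Duplicates; 4-parameter IC50; Ki = IC50/(1+[Ag]/EC50), serotonin EC50 measured on same plates.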

[2] = molecular target: T1, 5-hydroxytryptamine receptor 6; assay: Displacement of [3H]lysergic acid diethylamide from human recombinant 5HT6 receptor
Homo sapiens = species on record: Homo sapiens; assay: Ratio of Ki for human recombinant 5HT6 receptor to Ki for human recombinant 5HT2B receptor
HEK293 = assay: Ratio of IC50 for human recombinant 5HT6 receptor expressed in human HEK293 cells to IC50 for human recombinant 5HT2B receptor expressed in human HEK293 cells; format: cell-based
How it was run: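 5-HT6 arm: tetracycline-induced (1 ug/mL, day before) T-Rex 5-HT6R-HEK cells, ~4000 cells/well in HBSS/5 mM HEPES pH 7.4/0.05% BSA, 500 µM IBMX final; compound with 10 nM serotonin, 2 h; cAMP by LANCE TR-FRET. 5-HT2B arm: Fura-2-loaded 5-HT2BR-HEK cells in cuvette, 340/380 nm excitation, 510 nm emission, response to 5 µM α-methylserotonin. IC50 from 4-parameter fits, duplicates.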

[3] = molecular target: Voltage-gated inwardly rectifying potassium channel KCNH2 (Homo sapiens, UniProt Q12809); assay: Antagonist activity at human ERG by patch clamp method; format: functional
[4] = molecular target: 5-hydroxytryptamine receptor 1A (Homo sapiens) (UniProt P08908); assay: Binding affinity to 5HT1A receptor at 10 uM by radioligand binding assay
Sequence of 5-hydroxytryptamine receptor 1A (Homo sapiens) (P08908 whole entry): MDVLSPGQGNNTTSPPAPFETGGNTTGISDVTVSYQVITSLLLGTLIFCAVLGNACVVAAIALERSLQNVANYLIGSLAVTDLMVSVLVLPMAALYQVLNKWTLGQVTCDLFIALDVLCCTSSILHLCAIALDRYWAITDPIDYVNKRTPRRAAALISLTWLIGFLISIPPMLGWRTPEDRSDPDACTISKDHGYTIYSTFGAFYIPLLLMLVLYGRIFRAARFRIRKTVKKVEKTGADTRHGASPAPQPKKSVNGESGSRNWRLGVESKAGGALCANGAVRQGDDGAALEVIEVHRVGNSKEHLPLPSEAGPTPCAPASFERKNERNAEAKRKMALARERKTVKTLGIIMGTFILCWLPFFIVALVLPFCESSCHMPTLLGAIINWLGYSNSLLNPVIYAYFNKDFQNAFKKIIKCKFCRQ
How it was run: (§1)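 Outsourced competitive radioligand displacement against target-specific labelled ligands, using the contractor's own protocol for each target. Single test concentration; duplicates, mean ± SD.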

[5] = molecular target: 5-hydroxytryptamine receptor 1B (Homo sapiens) (UniProt P28222); assay: Binding affinity to 5HT1B receptor at 10 uM by radioligand binding assay; how it was run: as §1
[6] = molecular target: 5-hydroxytryptamine receptor 2C (Homo sapiens) (UniProt P28335); assay: Binding affinity to 5HT2C receptor at 10 uM by radioligand binding assay; how it was run: as §1
[7] = molecular target: 5-hydroxytryptamine receptor 3A (Homo sapiens) (UniProt P46098); assay: Binding affinity to 5HT3 receptor at 10 uM by radioligand binding assay; how it was run: as §1
[8] = molecular target: Alpha-1A adrenergic receptor (Homo sapiens) (UniProt P35348); assay: Binding affinity to Adrenergic alpha1A receptor at 10 uM by radioligand binding assay; how it was run: as §1
[9] = molecular target: Alpha-1B adrenergic receptor (Homo sapiens) (UniProt P35368); assay: Binding affinity to Adrenergic Alpha-1B receptor at 10 uM by radioligand binding assay; how it was run: as §1
Sequence of Alpha-1B adrenergic receptor (Homo sapiens) (P35368 whole entry): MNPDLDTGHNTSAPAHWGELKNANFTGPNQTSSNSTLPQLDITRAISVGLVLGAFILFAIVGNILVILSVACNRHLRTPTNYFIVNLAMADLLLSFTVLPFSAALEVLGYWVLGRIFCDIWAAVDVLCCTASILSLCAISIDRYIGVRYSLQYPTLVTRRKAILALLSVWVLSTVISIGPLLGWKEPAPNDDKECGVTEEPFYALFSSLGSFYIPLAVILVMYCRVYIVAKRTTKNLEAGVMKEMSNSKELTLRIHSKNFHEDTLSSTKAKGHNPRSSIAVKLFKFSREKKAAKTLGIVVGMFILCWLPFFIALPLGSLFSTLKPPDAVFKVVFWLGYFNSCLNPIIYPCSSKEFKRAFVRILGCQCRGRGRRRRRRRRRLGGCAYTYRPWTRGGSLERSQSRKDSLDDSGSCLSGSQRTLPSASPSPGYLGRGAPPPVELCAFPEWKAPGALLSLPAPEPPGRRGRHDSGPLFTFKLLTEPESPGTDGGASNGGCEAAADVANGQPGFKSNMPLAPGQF

[10] = molecular target: Alpha-1D adrenergic receptor (Homo sapiens) (UniProt P25100); assay: Binding affinity to Adrenergic Alpha-1D receptor at 10 uM by radioligand binding assay; how it was run: as §1
[11] = Binding affinity to sigma2 receptor at 10 uM by radioligand binding assay
How it was run: (§2)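 Panel screen of 56 targets (GPCRs, ion channels, transporters) run by a contract lab under its own protocols; each target scored by competition of a single 10 µM compound concentration with its target-specific radioligand, given as percent displacement; duplicates, mean ± SD.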

[12] = molecular target: Adenosine receptor A1 (Homo sapiens) (UniProt P30542); assay: Binding affinity to Adenosinergic A1 receptor at 10 uM by radioligand binding assay; how it was run: as §1
[13] = molecular target: Adenosine receptor A2a (Homo sapiens) (UniProt P29274); assay: Binding affinity to Adenosinergic A2A receptor at 10 uM by radioligand binding assay; how it was run: as §1
Sequence of Adenosine receptor A2a (Homo sapiens) (P29274 whole entry): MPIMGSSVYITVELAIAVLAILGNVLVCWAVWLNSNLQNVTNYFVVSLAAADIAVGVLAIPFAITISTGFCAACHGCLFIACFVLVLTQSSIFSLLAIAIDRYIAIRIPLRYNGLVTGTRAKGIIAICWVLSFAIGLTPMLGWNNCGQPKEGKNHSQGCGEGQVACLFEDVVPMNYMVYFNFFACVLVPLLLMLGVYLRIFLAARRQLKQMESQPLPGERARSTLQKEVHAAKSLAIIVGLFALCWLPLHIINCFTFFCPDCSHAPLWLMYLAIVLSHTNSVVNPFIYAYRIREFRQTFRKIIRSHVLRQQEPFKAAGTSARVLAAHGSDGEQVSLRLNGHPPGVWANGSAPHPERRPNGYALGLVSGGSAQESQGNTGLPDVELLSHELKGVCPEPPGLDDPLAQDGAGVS

[14] = molecular target: Muscarinic acetylcholine receptor M1 (Homo sapiens) (UniProt P11229); assay: Binding affinity to Muscarinic M1 receptor at 10 uM by radioligand binding assay; how it was run: as §1
Sequence of Muscarinic acetylcholine receptor M1 (Homo sapiens) (P11229 whole entry): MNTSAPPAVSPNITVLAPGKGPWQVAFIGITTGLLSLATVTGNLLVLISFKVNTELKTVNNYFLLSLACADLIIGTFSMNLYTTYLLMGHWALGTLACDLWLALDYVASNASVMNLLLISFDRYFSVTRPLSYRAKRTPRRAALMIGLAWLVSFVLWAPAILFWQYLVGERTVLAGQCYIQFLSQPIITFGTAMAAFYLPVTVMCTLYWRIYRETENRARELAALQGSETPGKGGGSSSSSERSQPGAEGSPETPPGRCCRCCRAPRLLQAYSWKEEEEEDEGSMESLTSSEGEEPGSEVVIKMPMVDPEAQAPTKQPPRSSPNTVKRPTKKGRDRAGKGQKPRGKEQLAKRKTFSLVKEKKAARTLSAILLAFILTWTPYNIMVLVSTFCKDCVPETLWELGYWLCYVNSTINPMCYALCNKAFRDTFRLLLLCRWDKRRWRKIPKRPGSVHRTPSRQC

[15] = molecular target: Muscarinic acetylcholine receptor M2 (Homo sapiens) (UniProt P08172); assay: Binding affinity to Muscarinic M2 receptor at 10 uM by radioligand binding assay; how it was run: as §1
[16] = molecular target: Muscarinic acetylcholine receptor M3 (Homo sapiens) (UniProt P20309); assay: Binding affinity to Muscarinic M3 receptor at 10 uM by radioligand binding assay; how it was run: as §1
Sequence of Muscarinic acetylcholine receptor M3 (Homo sapiens) (P20309 whole entry, looked up): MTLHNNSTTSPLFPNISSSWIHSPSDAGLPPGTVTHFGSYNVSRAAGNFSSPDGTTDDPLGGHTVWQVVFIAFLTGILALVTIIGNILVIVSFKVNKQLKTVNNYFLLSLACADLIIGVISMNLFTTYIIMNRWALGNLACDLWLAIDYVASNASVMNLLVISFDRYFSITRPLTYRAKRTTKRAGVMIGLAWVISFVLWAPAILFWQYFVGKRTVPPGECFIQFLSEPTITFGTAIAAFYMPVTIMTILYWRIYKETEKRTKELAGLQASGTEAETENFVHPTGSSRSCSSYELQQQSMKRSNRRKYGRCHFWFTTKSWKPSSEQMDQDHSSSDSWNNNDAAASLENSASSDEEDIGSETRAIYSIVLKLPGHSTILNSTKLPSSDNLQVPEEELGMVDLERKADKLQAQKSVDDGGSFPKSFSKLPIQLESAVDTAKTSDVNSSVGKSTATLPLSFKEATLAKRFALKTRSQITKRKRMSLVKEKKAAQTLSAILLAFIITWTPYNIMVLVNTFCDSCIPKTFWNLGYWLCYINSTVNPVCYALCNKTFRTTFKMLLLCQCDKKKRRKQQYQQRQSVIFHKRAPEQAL

[17] = molecular target: Substance-P receptor (Homo sapiens) (UniProt P25103); assay: Binding affinity to tachykinin NK1 receptor at 10 uM by radioligand binding assay; how it was run: as §2
[18] = molecular target: Neuropeptide Y receptor type 1 (Homo sapiens) (UniProt P25929); assay: Binding affinity to Neuropeptide Y Y1 receptor at 10 uM by radioligand binding assay; how it was run: as §1
Sequence of Neuropeptide Y receptor type 1 (Homo sapiens) (P25929 whole entry): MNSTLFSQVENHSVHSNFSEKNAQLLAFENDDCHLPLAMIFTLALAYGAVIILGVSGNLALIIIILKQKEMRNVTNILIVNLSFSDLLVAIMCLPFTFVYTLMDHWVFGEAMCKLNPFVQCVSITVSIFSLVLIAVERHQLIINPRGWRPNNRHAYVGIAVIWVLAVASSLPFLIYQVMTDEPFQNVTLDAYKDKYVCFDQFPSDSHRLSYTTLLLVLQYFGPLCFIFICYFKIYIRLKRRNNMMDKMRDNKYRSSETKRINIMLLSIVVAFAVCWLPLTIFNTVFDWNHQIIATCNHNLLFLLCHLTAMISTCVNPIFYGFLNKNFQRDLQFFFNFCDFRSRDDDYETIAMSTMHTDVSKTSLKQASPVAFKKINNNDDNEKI

[19] = molecular target: Neuropeptide Y receptor type 2 (Homo sapiens) (UniProt P49146); assay: Binding affinity to Neuropeptide Y Y2 receptor at 10 uM by radioligand binding assay; how it was run: as §1
[20] = Binding affinity to Nicotinic receptor at 10 uM by radioligand binding assay; how it was run: as §1
[21] = molecular target: Sodium-dependent noradrenaline transporter (Homo sapiens) (UniProt P23975); assay: Binding affinity to norepinephrine transporter at 10 uM by radioligand binding assay; how it was run: as §2
[22] = molecular target: Sodium-dependent dopamine transporter (Homo sapiens) (UniProt Q01959); assay: Binding affinity to Dopamine transporter at 10 uM by radioligand binding assay; how it was run: as §1
[23] = Binding affinity to GABA transporter at 10 uM by radioligand binding assay; how it was run: as §1
[24] = molecular target: Sodium-dependent serotonin transporter (Homo sapiens) (UniProt P31645); assay: Binding affinity to Serotonin transporter at 10 uM by radioligand binding assay; how it was run: as §2
[25] = molecular target: Sodium- and chloride-dependent glycine transporter 2 (Homo sapiens) (UniProt Q9Y345); assay: Binding affinity to Glycine transporter at 10 uM by radioligand binding assay; how it was run: as §1
[26] = molecular target: Alpha-2A adrenergic receptor (Homo sapiens) (UniProt P08913); assay: Binding affinity to Adrenergic alpha2A receptor at 10 uM by radioligand binding assay; how it was run: as §1
[27] = molecular target: D(1A) dopamine receptor (Homo sapiens) (UniProt P21728); assay: Binding affinity to Dopaminergic D1 receptor at 10 uM by radioligand binding assay; how it was run: as §1
[28] = molecular target: D(2) dopamine receptor (Homo sapiens) (UniProt P14416); assay: Binding affinity to Dopaminergic D2L receptor at 10 uM by radioligand binding assay; how it was run: as §1
Sequence of D(2) dopamine receptor (Homo sapiens) (P14416 whole entry): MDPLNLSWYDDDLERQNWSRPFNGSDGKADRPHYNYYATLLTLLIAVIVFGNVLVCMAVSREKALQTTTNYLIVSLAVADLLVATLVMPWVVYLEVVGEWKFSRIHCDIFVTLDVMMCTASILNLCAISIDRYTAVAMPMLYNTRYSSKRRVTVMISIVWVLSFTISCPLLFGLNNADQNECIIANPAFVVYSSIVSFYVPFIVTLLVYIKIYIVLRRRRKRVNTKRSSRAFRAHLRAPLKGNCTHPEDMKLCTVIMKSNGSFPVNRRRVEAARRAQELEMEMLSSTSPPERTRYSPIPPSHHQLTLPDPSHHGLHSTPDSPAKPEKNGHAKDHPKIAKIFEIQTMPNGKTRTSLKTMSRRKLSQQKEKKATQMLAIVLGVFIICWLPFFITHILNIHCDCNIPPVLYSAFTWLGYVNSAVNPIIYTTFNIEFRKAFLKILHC

[29] = molecular target: D(3) dopamine receptor (Homo sapiens) (UniProt P35462); assay: Binding affinity to Dopaminergic D3 receptor at 10 uM by radioligand binding assay; how it was run: as §1
[30] = Binding affinity to Dopaminergic D4.2 receptor at 10 uM by radioligand binding assay; how it was run: as §1
[31] = molecular target: D(4) dopamine receptor (Homo sapiens) (UniProt P21917); assay: Binding affinity to Dopaminergic D4.4 receptor at 10 uM by radioligand binding assay; how it was run: as §1
[32] = Binding affinity to Dopaminergic D4.7 receptor at 10 uM by radioligand binding assay; how it was run: as §1
[33] = molecular target: Histamine H1 receptor (Homo sapiens) (UniProt P35367); assay: Binding affinity to Histaminergic H1 receptor at 10 uM by radioligand binding assay; how it was run: as §1
[34] = molecular target: Histamine H2 receptor (Homo sapiens) (UniProt P25021); assay: Binding affinity to Histaminergic H2 receptor at 10 uM by radioligand binding assay; how it was run: as §1
Sequence of Histamine H2 receptor (Homo sapiens) (P25021 whole entry): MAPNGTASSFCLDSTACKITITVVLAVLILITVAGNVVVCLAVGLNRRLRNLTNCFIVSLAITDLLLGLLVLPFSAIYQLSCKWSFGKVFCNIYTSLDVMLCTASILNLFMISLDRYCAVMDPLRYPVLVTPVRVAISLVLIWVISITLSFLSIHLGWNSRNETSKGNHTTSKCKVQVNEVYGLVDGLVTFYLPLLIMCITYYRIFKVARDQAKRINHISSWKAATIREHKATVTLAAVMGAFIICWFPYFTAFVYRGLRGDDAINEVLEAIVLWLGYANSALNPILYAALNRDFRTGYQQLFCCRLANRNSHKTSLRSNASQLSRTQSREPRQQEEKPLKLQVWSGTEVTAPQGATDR

[35] = molecular target: Histamine H3 receptor (Homo sapiens) (UniProt Q9Y5N1); assay: Binding affinity to Histaminergic H3 receptor at 10 uM by radioligand binding assay; how it was run: as §1
[36] = Binding affinity to imidazoline I2 receptor at 10 uM by radioligand binding assay; how it was run: as §2
[37] = molecular target: Sigma non-opioid intracellular receptor 1 (Homo sapiens) (UniProt Q99720); assay: Binding affinity to sigma 1 receptor at 10 uM by radioligand binding assay; how it was run: as §2
[38] = Binding affinity to L-type calcium channel bezothiazepine binding site at 10 uM by radioligand binding assay; how it was run: as §1
[39] = Binding affinity to L-type calcium channel dihydropyridine binding site at 10 uM by radioligand binding assay; how it was run: as §1
[40] = Binding affinity to N-type calcium channel at 10 uM by radioligand binding assay; how it was run: as §1
[41] = Binding affinity to Potassium channel at 10 uM by radioligand binding assay; how it was run: as §2
[42] = Binding affinity to Sodium channel at 10 uM by radioligand binding assay; how it was run: as §2
[43] = molecular target: Death-associated protein kinase 1 (Homo sapiens) (UniProt P53355); assay: Binding affinity to DAPK1 at 10 uM by radioligand binding assay; how it was run: as §1
[44] = molecular target: Death-associated protein kinase 2 (Homo sapiens) (UniProt Q9UIK4); assay: Binding affinity to DAPK2 at 10 uM by radioligand binding assay; how it was run: as §1
[45] = molecular target: Death-associated protein kinase 3 (Homo sapiens) (UniProt O43293); assay: Binding affinity to DAPK3 at 10 uM by radioligand binding assay; how it was run: as §1
Sequence of Death-associated protein kinase 3 (Homo sapiens) (O43293 whole entry, looked up): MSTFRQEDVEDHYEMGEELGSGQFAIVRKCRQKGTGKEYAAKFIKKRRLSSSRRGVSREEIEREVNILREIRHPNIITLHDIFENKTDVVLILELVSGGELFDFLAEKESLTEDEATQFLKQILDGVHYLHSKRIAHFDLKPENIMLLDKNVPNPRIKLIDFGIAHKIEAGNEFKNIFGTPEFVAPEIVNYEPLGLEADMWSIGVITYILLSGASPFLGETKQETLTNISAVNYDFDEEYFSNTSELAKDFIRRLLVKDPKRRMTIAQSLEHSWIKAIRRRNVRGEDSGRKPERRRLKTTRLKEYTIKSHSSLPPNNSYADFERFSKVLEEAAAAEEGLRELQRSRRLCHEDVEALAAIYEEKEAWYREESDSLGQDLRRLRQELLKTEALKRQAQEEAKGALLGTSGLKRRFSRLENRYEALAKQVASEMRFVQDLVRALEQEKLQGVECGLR

[46] = molecular target: Mitogen-activated protein kinase 8 (Homo sapiens) (UniProt P45983); assay: Binding affinity to MAPK8 at 10 uM by radioligand binding assay; how it was run: as §1
[47] = molecular target: Mitogen-activated protein kinase 10 (Homo sapiens) (UniProt P53779); assay: Binding affinity to MAPK10 at 10 uM by radioligand binding assay; how it was run: as §1
Sequence of Mitogen-activated protein kinase 10 (Homo sapiens) (P53779 whole entry): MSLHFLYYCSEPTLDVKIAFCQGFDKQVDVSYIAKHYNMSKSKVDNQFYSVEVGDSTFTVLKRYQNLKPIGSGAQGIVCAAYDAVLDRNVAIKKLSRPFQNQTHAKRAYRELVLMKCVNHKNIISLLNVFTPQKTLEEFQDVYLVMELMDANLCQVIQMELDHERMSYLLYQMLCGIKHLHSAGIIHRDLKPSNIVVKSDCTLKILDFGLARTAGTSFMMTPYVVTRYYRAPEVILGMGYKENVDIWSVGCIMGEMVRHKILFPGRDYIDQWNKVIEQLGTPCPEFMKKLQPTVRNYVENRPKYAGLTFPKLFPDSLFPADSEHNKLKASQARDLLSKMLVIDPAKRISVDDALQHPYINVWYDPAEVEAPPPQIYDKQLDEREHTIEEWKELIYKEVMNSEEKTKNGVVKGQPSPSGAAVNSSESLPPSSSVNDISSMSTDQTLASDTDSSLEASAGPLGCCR

[48] = Binding affinity to AMPA receptor at 10 uM by radioligand binding assay; how it was run: as §1
[49] = Binding affinity to Kainate receptor at 10 uM by radioligand binding assay; how it was run: as §1
[50] = Binding affinity to NMDA receptor glycine binding site at 10 uM by radioligand binding assay; how it was run: as §1
[51] = Binding affinity to NMDA receptor phencyclidine binding site at 10 uM by radioligand binding assay; how it was run: as §1
[52] = Binding affinity to GABAB receptor at 10 uM by radioligand binding assay; how it was run: as §1
[53] = Binding affinity to GABAA receptor flunitrazepam binding site at 10 uM by radioligand binding assay; how it was run: as §1
[54] = Binding affinity to GABAA receptor Ro-15-1788 binding site at 10 uM by radioligand binding assay; how it was run: as §1
[55] = molecular target: D(2) dopamine receptor (Homo sapiens) (UniProt P14416); assay: Binding affinity to Dopaminergic D2S receptor at 10 uM by radioligand binding assay; how it was run: as §1
[56] = molecular target: Cyclin-dependent kinase 5 (Homo sapiens) (UniProt Q00535); assay: Binding affinity to CDK5 at 10 uM by radioligand binding assay; how it was run: as §1

SMILES: CCSc1nn2c(C)cc(C)nc2c1S(=O)(=O)c1ccccc1
- Ki [1]: 0.00191 µM

SMILES: Cc1cc(C)n2ncc(S(=O)(=O)c3ccccc3)c2n1
- Ki [1]: 0.561 µM

SMILES: CNc1nn2c(C)cc(C)nc2c1S(=O)(=O)c1ccccc1
- Ki [2]: 0.0002 µM
- Ratio (Homo sapiens): 5000
- Ratio (HEK293): 1000
- IC50 [3]: > 30 µM
- Activity [4]: inactive
- Activity [5]: inactive
- Activity [6]: inactive
- Activity [7]: inactive
- Activity [8]: inactive
- Activity [9]: inactive
- Activity [10]: inactive
- Activity [11]: inactive
- Activity [12]: inactive
- Activity [13]: inactive
- Activity [14]: inactive
- Activity [15]: inactive
- Activity [16]: inactive
- Activity [17]: inactive
- Activity [18]: inactive
- Activity [19]: inactive
- Activity [20]: inactive
- Activity [21]: inactive
- Activity [22]: inactive
- Activity [23]: inactive
- Activity [24]: inactive
- Activity [25]: inactive
- Activity [26]: inactive
- Activity [27]: inactive
- Activity [28]: inactive
- Activity [29]: inactive
- Activity [30]: inactive
- Activity [31]: inactive
- Activity [32]: inactive
- Activity [33]: inactive
- Activity [34]: inactive
- Activity [35]: inactive
- Activity [36]: inactive
- Activity [37]: inactive
- Activity [38]: inactive
- Activity [39]: inactive
- Activity [40]: inactive
- Activity [41]: inactive
- Activity [42]: inactive
- Activity [43]: inactive
- Activity [44]: inactive
- Activity [45]: inactive
- Activity [46]: inactive
- Activity [47]: inactive
- Activity [48]: inactive
- Activity [49]: inactive
- Activity [50]: inactive
- Activity [51]: inactive
- Activity [52]: inactive
- Activity [53]: inactive
- Activity [54]: inactive
- Activity [55]: inactive
- Activity [56]: inactive

SMILES: Cc1cc(C)n2nc(NCCN(C)C)c(S(=O)(=O)c3ccccc3)c2n1
- Ki [1]: 2.6 µM

Second part, the compound after the results:

- Ki [1]: 0.0888 µM
SMILES: Cc1cc(C)n2nc(C)c(S(=O)(=O)c3ccccc3)c2n1

- Ki [1]: 0.489 µM
SMILES: Cc1cc(C)n2nc(N(C)CCN(C)C)c(S(=O)(=O)c3ccccc3)c2n1

- Ki [1]: 0.0145 µM
SMILES: Cc1cc(C)n2nc(N(C)C)c(S(=O)(=O)c3ccccc3)c2n1
